Data as given in paper PMC11333997 (RSC Advances, 2024).

What was measured:
[1] = system: WI-38 normal human lung fibroblast cells; assay: MTT cytotoxicity on normal fibroblast cell line; format: cell-based; details: WI-38, read-out: IC50 WI-38
[2] = system: HEPG-2 hepatocellular carcinoma cells; assay: MTT in vitro anti-tumor screening; format: cell-based; details: Homo sapiens, HepG2, read-out: IC50 HEPG-2
EGFR = EGFR (Homo sapiens, UniProt P00533); assay: In vitro EGFR kinase inhibition assay; format: biochemical
VEGFR-2 = VEGFR-2 (Homo sapiens, UniProt P35968); assay: biochemical
HCT-116 cells = assay: Flow cytometry cell cycle analysis; format: cell-based, human
Summary of the method: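 HCT-116 cells exposed to the test compound for 24 h, with DMSO as control. Cells were stained with propidium iodide, and DNA ploidy was analysed on a FACSCalibur flow cytometer. The percentage of cells in G0–G1, S and G2-M phases was reported.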

[3] = system: HEPG-2, HCT-116 and MCF-7 cell lines; assay: MTT anti-tumor screening, values over the cancer cell line panel; format: cell-based; details: Homo sapiens, read-out: IC50 range over the cancer cell lines
[4] = system: MCF-7 breast cancer cells; assay: MTT in vitro anti-tumor screening; format: cell-based, human; details: read-out: IC50 MCF-7, mean of three independent experiments ± SD
EGFR/VEGFR-2 = EGFR/VEGFR-2 enzyme inhibition, both kinases stated together; format: biochemical; details: compared with the tested analogues (4)

Chain of EGFR (P00533 25-1210): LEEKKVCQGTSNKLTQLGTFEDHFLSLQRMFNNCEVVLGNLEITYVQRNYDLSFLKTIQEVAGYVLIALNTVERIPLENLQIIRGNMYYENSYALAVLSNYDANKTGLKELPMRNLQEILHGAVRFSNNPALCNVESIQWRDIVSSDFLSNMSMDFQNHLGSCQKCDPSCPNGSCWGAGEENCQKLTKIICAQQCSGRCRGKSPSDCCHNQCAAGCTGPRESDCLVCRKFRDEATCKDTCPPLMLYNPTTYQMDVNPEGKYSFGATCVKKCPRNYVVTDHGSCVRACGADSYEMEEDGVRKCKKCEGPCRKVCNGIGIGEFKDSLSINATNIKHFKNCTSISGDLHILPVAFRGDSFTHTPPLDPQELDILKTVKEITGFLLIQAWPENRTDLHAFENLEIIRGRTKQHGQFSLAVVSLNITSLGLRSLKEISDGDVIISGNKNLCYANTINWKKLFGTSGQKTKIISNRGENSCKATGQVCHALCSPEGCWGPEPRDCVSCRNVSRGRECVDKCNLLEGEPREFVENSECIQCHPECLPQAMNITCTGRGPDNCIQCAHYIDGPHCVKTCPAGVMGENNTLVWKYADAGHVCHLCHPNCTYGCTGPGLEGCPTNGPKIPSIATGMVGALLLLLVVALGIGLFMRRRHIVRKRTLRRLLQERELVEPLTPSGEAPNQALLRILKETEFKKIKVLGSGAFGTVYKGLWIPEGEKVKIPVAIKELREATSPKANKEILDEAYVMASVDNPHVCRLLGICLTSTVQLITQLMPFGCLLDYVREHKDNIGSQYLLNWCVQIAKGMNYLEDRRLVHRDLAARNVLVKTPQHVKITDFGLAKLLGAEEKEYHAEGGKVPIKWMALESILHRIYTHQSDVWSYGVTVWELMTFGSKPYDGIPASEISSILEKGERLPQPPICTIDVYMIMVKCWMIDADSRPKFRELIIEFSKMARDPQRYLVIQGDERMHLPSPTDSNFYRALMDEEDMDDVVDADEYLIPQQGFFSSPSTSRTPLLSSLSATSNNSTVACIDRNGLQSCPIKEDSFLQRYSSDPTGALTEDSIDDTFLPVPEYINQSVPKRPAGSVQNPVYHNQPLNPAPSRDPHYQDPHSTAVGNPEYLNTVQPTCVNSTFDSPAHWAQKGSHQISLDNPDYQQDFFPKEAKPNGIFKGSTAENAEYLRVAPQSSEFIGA
Chain of VEGFR-2 (P35968 20-1356): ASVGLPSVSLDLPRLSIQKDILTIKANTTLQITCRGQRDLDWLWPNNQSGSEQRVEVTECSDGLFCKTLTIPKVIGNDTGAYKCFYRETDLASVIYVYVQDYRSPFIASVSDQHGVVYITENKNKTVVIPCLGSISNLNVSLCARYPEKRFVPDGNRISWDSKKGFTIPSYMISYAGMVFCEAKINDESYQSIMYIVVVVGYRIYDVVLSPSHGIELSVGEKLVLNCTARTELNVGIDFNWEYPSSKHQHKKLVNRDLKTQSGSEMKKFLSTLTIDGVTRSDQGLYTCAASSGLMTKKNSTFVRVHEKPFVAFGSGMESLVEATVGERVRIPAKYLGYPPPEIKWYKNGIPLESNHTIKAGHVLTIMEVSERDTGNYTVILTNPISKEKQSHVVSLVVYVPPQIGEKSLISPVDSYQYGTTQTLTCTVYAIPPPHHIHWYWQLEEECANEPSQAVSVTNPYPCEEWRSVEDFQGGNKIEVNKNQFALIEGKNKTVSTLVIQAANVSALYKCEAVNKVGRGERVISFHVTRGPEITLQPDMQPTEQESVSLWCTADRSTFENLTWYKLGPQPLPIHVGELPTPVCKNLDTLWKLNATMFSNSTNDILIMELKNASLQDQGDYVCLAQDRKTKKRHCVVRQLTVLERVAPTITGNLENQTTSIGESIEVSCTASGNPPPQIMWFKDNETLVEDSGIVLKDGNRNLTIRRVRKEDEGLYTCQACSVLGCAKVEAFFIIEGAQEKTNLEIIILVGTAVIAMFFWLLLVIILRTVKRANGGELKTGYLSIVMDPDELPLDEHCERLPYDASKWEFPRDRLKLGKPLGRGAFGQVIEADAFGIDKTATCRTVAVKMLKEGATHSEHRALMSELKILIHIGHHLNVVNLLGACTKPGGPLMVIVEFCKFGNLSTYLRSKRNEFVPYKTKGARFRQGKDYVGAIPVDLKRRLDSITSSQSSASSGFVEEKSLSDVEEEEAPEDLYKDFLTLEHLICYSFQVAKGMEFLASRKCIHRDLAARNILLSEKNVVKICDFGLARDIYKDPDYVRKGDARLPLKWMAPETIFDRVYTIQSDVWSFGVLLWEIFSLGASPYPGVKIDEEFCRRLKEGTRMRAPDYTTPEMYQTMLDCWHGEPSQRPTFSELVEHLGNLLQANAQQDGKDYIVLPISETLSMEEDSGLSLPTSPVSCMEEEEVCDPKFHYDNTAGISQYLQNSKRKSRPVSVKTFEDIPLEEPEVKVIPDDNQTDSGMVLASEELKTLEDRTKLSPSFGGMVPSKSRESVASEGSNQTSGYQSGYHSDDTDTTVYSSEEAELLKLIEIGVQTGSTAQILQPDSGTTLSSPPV

Row | SMILES | IC50 [2] [µM] | IC50 [1] [µM] | further results
1 | Cc1ccc(-n2c(SCC(=O)NNC(=O)Nc3ccc(F)cc3)nc3ccccc3c2=O)cc1 [Compound 5, N-(4-Fluorophenyl)-2-(2-((4-oxo-3-(p-tolyl)-3,4-dihydroquinazolin-2-yl)thio)acetyl)hydrazinecarboxamide] | 58.9 ± 3.4 | > 100 | –
2 | Cc1ccc(NC(=O)NNC(=O)CSc2nc3ccccc3c(=O)n2-c2ccc(C)cc2)cc1 [Compound 7, 2-(2-((4-Oxo-3-(p-tolyl)-3,4-dihydroquinazolin-2-yl)thio)acetyl)-N-(p-tolyl)hydrazinecarboxamide] | 76.4 ± 4.3 | > 100 | –
3 | COc1ccc(NC(=O)NNC(=O)CSc2nc3ccccc3c(=O)n2-c2ccc(C)cc2)cc1 [Compound 8, N-(4-Methoxyphenyl)-2-(2-((4-oxo-3-(p-tolyl)-3,4-dihydroquinazolin-2-yl)thio)acetyl)hydrazinecarboxamide] | > 100 | 31.8 ± 2.2 | –
4 | Cc1ccc(-n2c(SCC(=O)NNC(=O)Nc3c(C)cccc3C)nc3ccccc3c2=O)cc1 [Compound 9, N-(2,6-Dimethylphenyl)-2-(2-((4-oxo-3-(p-tolyl)-3,4-dihydroquinazolin-2-yl)thio)acetyl)hydrazinecarboxamide] | 53.1 ± 3 | 62.2 ± 3.5 | –
5 | Cc1ccc(-n2c(SCC(=O)NNC(=O)Nc3ccc(C(F)(F)F)cc3Cl)nc3ccccc3c2=O)cc1 [Compound 10, N-(2-Chloro-4-(trifluoromethyl)phenyl)-2-(2-((4-oxo-3-(p-tolyl)-3,4-dihydroquinazolin-2-yl)thio)acetyl)hydrazinecarboxamide] | 49.6 ± 2.7 | 86.9 ± 4.4 | –
6 | O=C(CSc1nc2ccccc2c(=O)n1-c1ccc(Cl)cc1)NNC(=O)Nc1ccc(F)cc1 [Compound 13, 2-(2-((3-(4-Chlorophenyl)-4-oxo-3,4-dihydroquinazolin-2-yl)thio)acetyl)-N-(4-fluorophenyl)hydrazinecarboxamide] | 63.5 ± 3.7 | 47.5 ± 2.6 | –
7 | Cc1ccc(NC(=O)NNC(=O)CSc2nc3ccccc3c(=O)n2-c2ccc(Cl)cc2)cc1 [Compound 15, 2-(2-((3-(4-Chlorophenyl)-4-oxo-3,4-dihydroquinazolin-2-yl)thio)acetyl)-N-(p-tolyl)hydrazinecarboxamide] | 68.6 ± 3.9 | 43.2 ± 2.5 | –
8 | COc1ccc(NC(=O)NNC(=O)CSc2nc3ccccc3c(=O)n2-c2ccc(Cl)cc2)cc1 [Compound 16, 2-(2-((3-(4-Chlorophenyl)-4-oxo-3,4-dihydroquinazolin-2-yl)thio)acetyl)-N-(4-methoxyphenyl)hydrazinecarboxamide] | 46.6 ± 2.6 | 17.8 ± 1.3 | –
9 | O=C(CSc1nc2ccccc2c(=O)n1-c1ccc(Cl)cc1)NNC(=O)NCc1ccccc1 [Compound 19, N-Benzyl-2-(2-((3-(4-chlorophenyl)-4-oxo-3,4-dihydroquinazolin-2-yl)thio)acetyl)hydrazinecarboxamide] | 73.5 ± 4.2 | > 100 | –
10 | COc1ccc(NC(=O)NNC(=O)CSc2nc3ccccc3c(=O)n2-c2ccc(OC)cc2)cc1 [Compound 24, N-(4-Methoxyphenyl)-2-(2-((3-(4-methoxyphenyl)-4-oxo-3,4-dihydroquinazolin-2-yl)thio)acetyl)hydrazinecarboxamide] | > 100 | 71.4 ± 3.8 | –
11 | COc1ccc(-n2c(SCC(=O)NNC(=O)Nc3c(C)cccc3C)nc3ccccc3c2=O)cc1 [Compound 25, N-(2,6-Dimethylphenyl)-2-(2-((3-(4-methoxyphenyl)-4-oxo-3,4-dihydroquinazolin-2-yl)thio)acetyl)hydrazinecarboxamide] | 83.6 ± 4.5 | 56.4 ± 3.3 | –
12 | COc1ccc(-n2c(SCC(=O)NNC(=O)Nc3ccc(C(F)(F)F)cc3Cl)nc3ccccc3c2=O)cc1 [Compound 26, N-(2-Chloro-4-(trifluoromethyl)phenyl)-2-(2-((3-(4-methoxyphenyl)-4-oxo-3,4-dihydroquinazolin-2-yl)thio)acetyl)hydrazinecarboxamide] | 72.8 ± 4 | 30.2 ± 2.1 | –
13 | COc1ccc(-n2c(SCC(=O)NNC(=O)NCc3ccccc3)nc3ccccc3c2=O)cc1 [Compound 27, N-Benzyl-2-(2-((3-(4-methoxyphenyl)-4-oxo-3,4-dihydroquinazolin-2-yl)thio)acetyl)hydrazinecarboxamide] | 87.3 ± 4.6 | > 100 | –

Stronger by IC50 [2], values ahead:

Row | IC50 [2] [µM] | SMILES | IC50 [1] [µM] | further results
14 | 3.92 ± 0.2 | Cc1ccc(-n2c(SCC(=O)NNC(=O)Nc3ccccc3)nc3ccccc3c2=O)cc1 [Compound 4, 2-(2-((4-Oxo-3-(p-tolyl)-3,4-dihydroquinazolin-2-yl)thio)acetyl)-N-phenylhydrazinecarboxamide] | 45.6 ± 2.4 | IC50 (EGFR): 0.049 ± 0.002 µM; IC50 (VEGFR-2): 0.054 ± 0.002 µM; Cell cycle distribution G2-M (HCT-116 cells; at IC50 concentration, 24 h, control 19.54%): 8.65%; Cell cycle distribution S (HCT-116 cells; at IC50 concentration, 24 h, control 36.53%): 36.18%; Cell cycle distribution G0–G1 (HCT-116 cells; at IC50 concentration, 24 h, control 43.93%): 55.17%; cell cycle arrest phase (HCT-116 cells; flow cytometry): G1 phase; IC50 [3]: 1.5 to 5.86 µM
15 | 14.2 ± 1.2 | Cc1ccc(-n2c(SCC(=O)NNC(=O)Nc3ccc(Cl)cc3)nc3ccccc3c2=O)cc1 [Compound 6, N-(4-Chlorophenyl)-2-(2-((4-oxo-3-(p-tolyl)-3,4-dihydroquinazolin-2-yl)thio)acetyl)hydrazinecarboxamide] | 66.2 ± 3.9 | –
16 | 8.1 ± 0.6 | Cc1ccc(-n2c(SCC(=O)NNC(=O)NCc3ccccc3)nc3ccccc3c2=O)cc1 [Compound 11, N-Benzyl-2-(2-((4-oxo-3-(p-tolyl)-3,4-dihydroquinazolin-2-yl)thio)acetyl)hydrazinecarboxamide] | 54.1 ± 3 | IC50 (EGFR): 0.117 ± 0.005 µM; IC50 (VEGFR-2): 0.156 ± 0.007 µM
17 | 19.5 ± 1.3 | O=C(CSc1nc2ccccc2c(=O)n1-c1ccc(Cl)cc1)NNC(=O)Nc1ccccc1 [Compound 12, 2-(2-((3-(4-Chlorophenyl)-4-oxo-3,4-dihydroquinazolin-2-yl)thio)acetyl)-N-phenylhydrazinecarboxamide] | 75.5 ± 4 | IC50 [4]: 12.9 ± 1 µM
18 | 29.8 ± 1.8 | O=C(CSc1nc2ccccc2c(=O)n1-c1ccc(Cl)cc1)NNC(=O)Nc1ccc(Cl)cc1 [Compound 14, N-(4-Chlorophenyl)-2-(2-((3-(4-chlorophenyl)-4-oxo-3,4-dihydroquinazolin-2-yl)thio)acetyl)hydrazinecarboxamide] | 16.7 ± 1.4 | –
19 | 22.4 ± 1.5 | Cc1cccc(C)c1NC(=O)NNC(=O)CSc1nc2ccccc2c(=O)n1-c1ccc(Cl)cc1 [Compound 17, 2-(2-((3-(4-Chlorophenyl)-4-oxo-3,4-dihydroquinazolin-2-yl)thio)acetyl)-N-(2,6-dimethylphenyl)hydrazinecarboxamide] | 89.4 ± 4.7 | –
20 | 34.6 ± 2 | O=C(CSc1nc2ccccc2c(=O)n1-c1ccc(Cl)cc1)NNC(=O)Nc1ccc(C(F)(F)F)cc1Cl [Compound 18, N-(2-Chloro-4-(trifluoromethyl)phenyl)-2-(2-((3-(4-chlorophenyl)-4-oxo-3,4-dihydroquinazolin-2-yl)thio)acetyl)hydrazinecarboxamide] | 84.4 ± 4.2 | –
21 | 5.17 ± 0.4 | COc1ccc(-n2c(SCC(=O)NNC(=O)Nc3ccccc3)nc3ccccc3c2=O)cc1 [Compound 20, 2-(2-((3-(4-Methoxyphenyl)-4-oxo-3,4-dihydroquinazolin-2-yl)thio)acetyl)-N-phenylhydrazinecarboxamide] | 42.9 ± 2.6 | IC50 (EGFR): 0.362 ± 0.014 µM; IC50 (VEGFR-2): 0.474 ± 0.02 µM; IC50 [3]: 4.42 to 6.39 µM; fold decrease in binding affinity (EGFR and VEGFR-2) (EGFR/VEGFR-2): 9–10 fold
22 | 11.5 ± 0.9 | COc1ccc(-n2c(SCC(=O)NNC(=O)Nc3ccc(F)cc3)nc3ccccc3c2=O)cc1 [Compound 21, N-(4-Fluorophenyl)-2-(2-((3-(4-methoxyphenyl)-4-oxo-3,4-dihydroquinazolin-2-yl)thio)acetyl)hydrazinecarboxamide] | 27.6 ± 1.9 | –
23 | 37.8 ± 2.1 | COc1ccc(-n2c(SCC(=O)NNC(=O)Nc3ccc(Cl)cc3)nc3ccccc3c2=O)cc1 [Compound 22, N-(4-Chlorophenyl)-2-(2-((3-(4-methoxyphenyl)-4-oxo-3,4-dihydroquinazolin-2-yl)thio)acetyl)hydrazinecarboxamide] | 15.5 ± 1.2 | –
24 | 41.3 ± 2.4 | COc1ccc(-n2c(SCC(=O)NNC(=O)Nc3ccc(C)cc3)nc3ccccc3c2=O)cc1 [Compound 23, 2-(2-((3-(4-Methoxyphenyl)-4-oxo-3,4-dihydroquinazolin-2-yl)thio)acetyl)-N-(p-tolyl)hydrazinecarboxamide] | 63.9 ± 3.7 | –
